ChEMBL document CHEMBL3286113, “New potent antibacterial oxazolidinone (MRX-I) with an improved class safety profile” (J Med Chem, 2014)
≈ marks a conversion by molar mass, not a printed value.

Assays:
[1] = test system: Rattus norvegicus; experiment: Dose normalized Cmax in po dosed rat; type: ADME, organism-based; settings: in vivo
[2] = AUC (0 to infinity) in fasted human at 300 mg, po administered as single dose; type: ADME, organism-based; set-up: dose 300 mg, route oral, time infinity; settings: plasma
Procedure, shortened: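 Single-dose, three-period Latin-square crossover in 12 healthy volunteers (6 of each gender). Each received single oral 300, 600 and 900 mg doses under fasting conditions, with a 1-week washout between doses. PK parameters, including AUC0−inf, came from a noncompartmental model.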

[3] = test system: L5178Y; experiment: Mutagenicity in mouse tk +/- L5178Y cells assessed as increase in gene mutation frequency at 62.5 to 1000 ug/mL in absence of S9 fraction
[4] = test system: Homo sapiens; experiment: Toxicity in fasted human at 50 to 1800 mg, po; type: organism-based; settings: in vivo
Procedure, shortened: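 Randomized, double-blind, placebo-controlled single ascending dose study in healthy Chinese subjects under fasting conditions. Eight groups received single oral doses of 50, 100, 200, 400, 800, 1200, 1600 or 1800 mg, with tolerability assessed.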

[5] = Tmax in male rat at 45 mg/kg, po; type: ADME, organism-based; set-up: dose 45 mg/kg, route oral; settings: in vivo
Procedure, shortened: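 Male and female rats received single oral doses of 5, 15 or 45 mg/kg, with 5 mg/kg iv as a reference arm. Tmax was read from the plasma concentration–time profile for each gender.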

[6] = test system: Staphylococcus aureus; experiment: Antibacterial activity against Staphylococcus aureus measured after 6 serial passages; type: functional
[7] = Cmax in human at 600 mg, po administered as single dose with meal measured on day 1; type: ADME, organism-based; set-up: dose 600 mg, route oral; settings: in vivo
Procedure, shortened: (§1)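 Randomized, double-blind, placebo-controlled multiple-dose study in 32 healthy subjects, half male and half female. Each dose was taken with a meal, at 600 or 800 mg, 28 doses over 15 days. A single dose on days 1 and 15 gave full PK; BID (Q12h) dosing ran on days 2–14.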

[8] = test system: Rattus norvegicus; experiment: Toxicity in female rat assessed as effect on RBC count at 200 to 300 mg/kg/day, po bid administered for 4 weeks (reference value: 7.28 x 10^12/L); type: organism-based; set-up: route oral; settings: in vivo, 672 h
[9] = test system: Staphylococcus aureus; experiment: Antibacterial activity against Staphylococcus aureus assessed as time required for growth inhibition; type: functional
[10] = Tmax in human at 800 mg, po administered as single dose with meal measured on day 1; type: ADME, organism-based; settings: in vivo
Procedure, shortened: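 Randomized, double-blind, placebo-controlled multiple-dose study in 32 healthy subjects, half male and half female. Dosing was 600 or 800 mg orally with a meal, 28 doses over 15 days. A single dose was given on days 1 and 15 for full PK, with Q12h (BID) dosing on days 2−14.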

[11] = test system: Rattus norvegicus; experiment: Toxicity in female rat assessed as effect on RBC count at 20 mg/kg/day, po bid administered for 4 weeks (reference value: 7.28 x 10^12/L); type: organism-based; set-up: route oral; settings: in vivo, 672 h
[12] = test system: Staphylococcus aureus; experiment: Antibacterial activity against methicillin-sensitive Staphylococcus aureus isolate 15 in po dosed mouse systemic infection model; type: functional; settings: isolate 15, po
[13] = AUC (0 to t) in female rat at 15 mg/kg, po; type: ADME, organism-based; set-up: dose 15 mg/kg, route oral; settings: plasma
Procedure, shortened: (§2)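 Rat PK by gender, with single oral doses of 5, 15 and 45 mg/kg and an iv dose of 5 mg/kg. Tmax, Cmax, T1/2 and AUC0−t were reported per gender.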

[14] = molecular target: Cytochrome P450 2C19 (Homo sapiens, UniProt P33261); experiment: Inhibition of CYP2C19 (unknown origin) at 1 to 200 uM; type: ADME
[15] = Clastogenicity in CHL cells assessed as induction of structural chromosomal aberration at 50 to 400 ug/mL measured over 6 hrs in presence of metabolic activation; type: toxicity, cell-based, Cricetulus griseus; settings: chinese hamster
Procedure, shortened: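 Chinese hamster lung cells scored for structural chromosome aberrations with or without metabolic activation. Exposure was 50–400 μg/mL over 6 h, or 25–200 μg/mL over 24 h.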

[16] = AUC (0 to 24 hrs) in human at 600 mg, po administered as single dose with meal measured on day 15; type: ADME, organism-based; set-up: time < 24 hr, dose 600 mg, route oral; settings: plasma
Procedure, shortened: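 Randomized, double-blind, placebo-controlled multiple-dose study in 32 healthy subjects (half male, half female). Subjects took 28 oral doses of 600 or 800 mg over 15 days, each with a meal. A single dose was given on days 1 and 15 for full PK, and doses were given Q12h from day 2 to day 14. AUC0−24 was measured on days 1 and 15.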

[17] = Half life in female rat at 5 mg/kg, po; type: ADME, organism-based; set-up: dose 5 mg/kg, route oral; settings: in vivo
[18] = test system: Staphylococcus aureus; experiment: Antibacterial activity against methicillin-sensitive Staphylococcus aureus ATCC 29213 in mouse thigh infection model assessed as reduction of log10 CFU per thigh at 80 mg/kg, po; type: functional
Procedure, shortened: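 Mouse thigh infection with S. aureus ATCC29213 (MSSA), 10 animals per dosing group. Oral doses were 5, 10, 20, 40 and 80 mg/kg. The read-out was log CFU per thigh after treatment, and the reduction (ΔLogCFU/thigh) was reported.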

[19] = test system: Staphylococcus aureus; experiment: Antibacterial activity against methicillin-resistant Staphylococcus aureus isolate 0605 in mouse thigh infection model assessed as reduction of log10 CFU per thigh at 5 mg/kg, po; type: functional
[20] = Half life in female rat at 15 mg/kg, po; type: ADME, organism-based; set-up: dose 15 mg/kg, route oral; settings: in vivo
[21] = test system: Rattus norvegicus; experiment: Toxicity in female rat assessed as effect on mean corpuscular hemoglobin level at 100 mg/kg/day, po bid administered for 4 weeks (reference value: 19.5 pg); type: organism-based; set-up: route oral; settings: in vivo, 672 h
[22] = test system: Rattus norvegicus; experiment: Toxicity in female rat assessed as effect on mean corpuscular volume at 20 mg/kg/day, po bid administered for 4 weeks (reference value: 53.72 fL); type: organism-based; set-up: route oral; settings: in vivo, 672 h
[23] = species: Rattus norvegicus; experiment: Drug uptake in rat measured over 7 days; type: ADME, organism-based; settings: in vivo, 168 h
[24] = Tmax in po dosed dog; type: ADME, organism-based, Canis lupus familiaris; settings: in vivo
[25] = test system: Homo sapiens; experiment: Drug uptake in human at 600 to 800 mg, po administered as single dose with meal measured on day 1 and day 15; type: ADME, organism-based; settings: in vivo; procedure, shortened: as §1
[26] = test system: Rattus norvegicus; experiment: Toxicity in female rat assessed as effect on hemoglobin level at 200 to 300 mg/kg/day, po bid administered for 4 weeks (reference value: 141.8 g/L); type: organism-based; set-up: route oral; settings: in vivo, 672 h
[27] = test system: Rattus norvegicus; experiment: Toxicity in female rat assessed as effect on neutrophil count at 200 to 300 mg/kg/day, po bid administered for 4 weeks (reference value: 22.4%); type: organism-based; set-up: route oral; settings: in vivo, 672 h
[28] = Tmax in po dosed rat; type: ADME, organism-based; settings: in vivo
[29] = AUC (0 to t) in male rat at 5 mg/kg, iv; type: ADME, organism-based; set-up: dose 5 mg/kg, route intravenous; settings: plasma; procedure, shortened: as §2
[30] = test system: Streptococcus constellatus; experiment: Antibacterial activity against Streptococcus constellatus; type: functional
[31] = test system: Staphylococcus epidermidis; experiment: Antibacterial activity against methicillin-sensitive Staphylococcus epidermidis; type: functional
[32] = test system: Rattus norvegicus; experiment: Toxicity in female rat assessed as effect on mean corpuscular volume at 200 to 300 mg/kg/day, po bid administered for 4 weeks (reference value: 53.72 fL); type: organism-based; set-up: route oral; settings: in vivo, 672 h
[33] = test system: Enterococcus; experiment: Bacteriostatic activity against vancomycin-sensitive Enterococcus; type: functional
[34] = test system: Staphylococcus aureus; experiment: Antibacterial activity against Staphylococcus aureus; type: functional
[35] = test system: Rattus norvegicus; experiment: Toxicity in female rat assessed as effect on reticulocyte count at 100 mg/kg/day, po bid administered for 4 weeks (reference value: 1.48%); type: organism-based; set-up: route oral; settings: in vivo, 672 h
[36] = test system: Rattus norvegicus; experiment: Toxicity in female rat assessed as effect on platelet count at 20 mg/kg/day, po bid administered for 4 weeks (reference value: 654.6 x 10^9/L); type: organism-based; set-up: route oral; settings: in vivo, 672 h

Cytochrome P450 2C19, sequence (P33261 whole entry): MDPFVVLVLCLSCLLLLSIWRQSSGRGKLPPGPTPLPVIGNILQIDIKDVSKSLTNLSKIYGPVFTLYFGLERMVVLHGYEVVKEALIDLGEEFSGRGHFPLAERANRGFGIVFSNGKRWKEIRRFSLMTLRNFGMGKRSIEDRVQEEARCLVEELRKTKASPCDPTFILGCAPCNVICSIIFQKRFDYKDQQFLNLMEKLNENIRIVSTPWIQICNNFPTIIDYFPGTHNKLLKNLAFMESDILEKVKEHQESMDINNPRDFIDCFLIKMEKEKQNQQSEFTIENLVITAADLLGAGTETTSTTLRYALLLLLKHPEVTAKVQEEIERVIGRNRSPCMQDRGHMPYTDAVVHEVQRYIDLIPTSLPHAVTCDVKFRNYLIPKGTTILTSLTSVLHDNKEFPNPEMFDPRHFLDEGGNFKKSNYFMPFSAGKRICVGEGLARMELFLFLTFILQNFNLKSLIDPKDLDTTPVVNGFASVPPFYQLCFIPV

**Q.** For O=C1C=CN(c2c(F)cc(N3C[C@H](CNc4ccon4)OC3=O)c(F)c2F)CC1 [CONTEZOLID], which Cmax/dose [1] is on record?
**A.** Its Cmax/dose is 1065 ng/mL/(mg/kg).

**Q.** And the AUC(0-inf) [2]?
**A.** Its AUC(0-inf) is 29200 ng·h/mL.

**Q.** What about the Activity [3] of the same compound?
**A.** The Activity was “Non-toxic”.

**Q.** And the Activity [4]?
**A.** Its Activity is “Non-toxic”.

**Q.** And the Tmax [5]?
**A.** Its Tmax is 60 min.

**Q.** What about the MIC [6] of the same compound?
**A.** Its MIC is 2 µg/mL (≈ 4.9 µM).

**Q.** And the Cmax [7]?
**A.** The Cmax was 20300 ng/mL.

**Q.** What about the Activity [8] of the same compound?
**A.** Its Activity is 5.77 ×10¹² /L.

**Q.** What about the Time [9] of the same compound?
**A.** Its Time is 1.6 h.

**Q.** And the Tmax [10]?
**A.** Its Tmax is 51 min.

**Q.** What about the Activity [11] of the same compound?
**A.** Its Activity is 6.82 ×10¹² /L.

**Q.** And the ED50 [12]?
**A.** The ED50 was 5.7 mg/kg.

**Q.** And the AUC(0-t) [13]?
**A.** The AUC(0-t) was 64700 ng·h/mL.

**Q.** What about the “inhibition (INH)” value [14] of the same compound?
**A.** Its value is “Not Active”.

**Q.** What about the Activity [15] of the same compound?
**A.** The Activity was “Non-toxic”.

**Q.** What about the AUC(0-t) at 24 h [16] of the same compound?
**A.** The AUC(0-t) at 24 h was 72900 ng·h/mL.

**Q.** What about the half-life [17] of the same compound?
**A.** The half-life was 124 min.

**Q.** What about the deltalog10CFU [18] of the same compound?
**A.** The deltalog10CFU was 3.73.

**Q.** What about the deltalog10CFU [19] of the same compound?
**A.** The deltalog10CFU was 2.45.

**Q.** And the half-life [20]?
**A.** Its half-life is 88.2 min.

**Q.** And the Activity [21]?
**A.** The Activity was 20.28 pg.

**Q.** What about the Activity [22] of the same compound?
**A.** The Activity was 54.52 fL.

**Q.** And the Drug uptake [23]?
**A.** Its Drug uptake is “Not Active”.

**Q.** And the Tmax [24]?
**A.** The Tmax was 30 min.

**Q.** What about the Drug uptake [25] of the same compound?
**A.** The Drug uptake was “Not Active”.

**Q.** What about the Activity [26] of the same compound?
**A.** The Activity was 117.6 g/L.

**Q.** And the Activity [27]?
**A.** The Activity was 26.4%.

**Q.** And the Tmax [28]?
**A.** The Tmax was 30 min.

**Q.** And the AUC(0-t) [29]?
**A.** The AUC(0-t) was 12900 ng·h/mL.

**Q.** What about the MIC50 [30] of the same compound?
**A.** Its MIC50 is 0.5 µg/mL (≈ 1.22 µM).

**Q.** And the MIC90 [30]?
**A.** The MIC90 was 1 µg/mL (≈ 2.45 µM).

**Q.** What about the MIC [31] of the same compound?
**A.** Its MIC is 0.25 µg/mL (≈ 0.612 µM).

**Q.** What about the MIC50 [31] of the same compound?
**A.** The MIC50 was 0.25 µg/mL (≈ 0.612 µM).

**Q.** What about the MIC90 [31] of the same compound?
**A.** Its MIC90 is 0.5 µg/mL (≈ 1.22 µM).

**Q.** What about the Activity [32] of the same compound?
**A.** The Activity was 53.02 fL.

**Q.** What about the MIC50 [33] of the same compound?
**A.** Its MIC50 is 1 µg/mL (≈ 2.45 µM).

**Q.** What about the MIC90 [33] of the same compound?
**A.** Its MIC90 is 1 µg/mL (≈ 2.45 µM).

**Q.** And the MIC [34]?
**A.** Its MIC is 2 µg/mL (≈ 4.9 µM).

**Q.** What about the Activity [35] of the same compound?
**A.** The Activity was 1.46%.

**Q.** And the Activity [36]?
**A.** The Activity was 638.2 ×10⁹ /L.
